Results: ChEMBL document CHEMBL1123370, “Design and synthesis of conformationally constrained somatostatin analogues with high potency and specificity for mu opioid receptors” (J Med Chem, 1986)

How the values were obtained:
[1] = target: Opioid receptors; mu & delta (Rattus norvegicus) (UniProt P33533+P33535); assay: Ratio of receptor binding inhibitory concentrations against mu and delta opioid receptors from rat brain as IC50 (vs [3H]-DPDPE) / IC50 (vs [3H]naloxone)
Summary of the method: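 The ratio is IC50 against [3H]DPDPE (rat brain membranes, 180 min, 25 °C) divided by IC50 against 1 nM [3H]naloxone (120 min, 25 °C). Both assays used Tris-HCl pH 7.4 buffer with MgCl2, BSA and bacitracin, and filtration on PEI-treated GF/B filters.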

[2] = Ratio of receptor binding inhibitory concentrations against somatostatin receptors and mu opioid receptors from rat brain […] / IC50(vs [3H]naloxone)
[3] = target: Delta-type opioid receptor (Rattus norvegicus, UniProt P33533); assay: Inhibition of [3H]-DPDPE binding to Opioid receptor delta 1 of rat brain membranes; format: cell membranes, Membrane
Summary of the method: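 Rat brain membranes were prepared as a sucrose homogenate, spun at 1000g, and washed twice in 50 mM Tris-HCl pH 7.4 with 5 mM MgCl2, BSA 2 mg/mL and bacitracin 20 µg/mL. They were incubated with [3H]DPDPE and at least 10 freshly prepared peptide concentrations for 180 min at 25 °C. Bound ligand was separated by rapid filtration on PEI-pretreated GF/B filters.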

Mu-type opioid receptor = Mu-type opioid receptor (Rattus norvegicus, UniProt P33535); assay: Inhibition of binding of [3H]-naloxone to Opioid receptor mu 1 of rat brain membranes; format: cell membranes, Membrane
Summary of the method: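 The [3H]naloxone (1 nM) displacement used washed Sprague-Dawley rat brain membranes in 50 mM Tris-HCl pH 7.4 containing MgCl2 5 mM, BSA and bacitracin. Incubation ran 120 min at 25 °C across ≥10 analogue concentrations. Binding was terminated by filtration through GF/B filters soaked in 0.1% polyethylenimine. IC50 is mean ± SD of at least three duplicate runs.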

Rattus norvegicus = species: Rattus norvegicus; assay: Compound was evaluated for the inhibition of binding of [125I]CGP23996 to rat brain membranes; set-up: species or system Membrane
Summary of the method: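 Whole brains from adult Sprague-Dawley rats (150–200 g) were homogenized 10% w/v in 0.32 M sucrose, spun at 1000g for 10 min, and resuspended in 50 mM Tris-HCl pH 7.4 with 5 mM MgCl2, BSA 2 mg/mL and bacitracin 20 µg/mL (done twice). Membranes were incubated with 0.2 nM [125I]CGP23,996 and ≥10 analogue concentrations for 120 min at 25 °C. Filtration was through 0.1% PEI-treated GF/B filters.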

Delta-type opioid receptor, sequence (P33533 whole entry): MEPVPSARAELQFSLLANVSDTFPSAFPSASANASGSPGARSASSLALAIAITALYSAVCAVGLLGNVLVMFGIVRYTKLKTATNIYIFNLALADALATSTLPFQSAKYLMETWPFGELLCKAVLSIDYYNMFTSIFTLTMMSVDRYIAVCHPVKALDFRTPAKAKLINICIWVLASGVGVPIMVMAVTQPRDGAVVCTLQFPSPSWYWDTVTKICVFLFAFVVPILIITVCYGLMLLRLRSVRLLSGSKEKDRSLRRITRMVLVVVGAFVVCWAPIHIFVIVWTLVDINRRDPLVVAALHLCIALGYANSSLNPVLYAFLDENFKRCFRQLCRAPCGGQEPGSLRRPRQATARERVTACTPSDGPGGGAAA
Opioid receptors; mu & delta (Rattus norvegicus), sequence (P33533 whole entry, looked up): as the sequence (P33533 whole entry) above
Opioid receptors; mu & delta (Rattus norvegicus), sequence (P33535 whole entry, looked up): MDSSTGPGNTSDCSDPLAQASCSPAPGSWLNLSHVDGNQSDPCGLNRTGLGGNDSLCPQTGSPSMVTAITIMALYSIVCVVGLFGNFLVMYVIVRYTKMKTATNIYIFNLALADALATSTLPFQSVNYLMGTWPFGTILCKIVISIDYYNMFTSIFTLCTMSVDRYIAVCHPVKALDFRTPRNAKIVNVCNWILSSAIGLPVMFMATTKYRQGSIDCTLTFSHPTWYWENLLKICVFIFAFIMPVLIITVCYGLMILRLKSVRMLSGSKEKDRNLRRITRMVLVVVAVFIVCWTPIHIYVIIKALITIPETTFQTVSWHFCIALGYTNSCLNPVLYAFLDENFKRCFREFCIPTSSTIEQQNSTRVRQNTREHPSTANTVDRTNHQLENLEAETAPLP
Mu-type opioid receptor, sequence (P33535 whole entry): as the sequence (P33535 whole entry, looked up) above

Structure (SMILES): CCCC[C@@H]1NC(=O)[C@@H](Cc2c[nH]c3ccccc23)NC(=O)[C@H](Cc2ccc(O)cc2)NC(=O)[C@@H](NC(=O)[C@H](N)Cc2ccccc2)CSSC(C)(C)[C@H](C(=O)N[C@H](C(N)=O)[C@@H](C)O)NC(=O)[C@@H]([C@@H](C)O)NC1=O
- Ratio [1]: 580

Structure (SMILES): C[C@@H](O)[C@H](NC(=O)[C@H]1CSSC(C)(C)[C@H](NC(=O)[C@H](N)c2ccccc2)C(=O)N[C@@H](Cc2ccccc2)C(=O)N[C@H](Cc2c[nH]c3ccccc23)C(=O)N[C@@H](CCCCN)C(=O)N[C@H]([C@@H](C)O)C(=O)N1)C(=O)O
- Ratio [2]: 0.45
- Ratio [1]: 15

Structure (SMILES): C[C@@H](O)[C@H](NC(=O)[C@@H]1NC(=O)[C@@H]([C@@H](C)O)NC(=O)[C@H](CCCN=C(N)N)NC(=O)[C@@H](Cc2c[nH]c3ccccc23)NC(=O)[C@H](Cc2ccc(O)cc2)NC(=O)[C@@H](NC(=O)[C@H](N)Cc2ccccc2)CSSC1(C)C)C(N)=O
- Ratio [2]: 4090
- Ratio [1]: 1300

Structure (SMILES): C[C@@H](O)[C@H](NC(=O)[C@@H]1CSSC[C@H](NC(=O)[C@H](N)Cc2ccc(O)cc2)C(=O)N[C@@H](Cc2ccc(O)cc2)C(=O)N[C@H](Cc2c[nH]c3ccccc23)C(=O)N[C@@H](CCCCN)C(=O)N[C@@H]([C@@H](C)O)C(=O)N1)C(=O)O
- IC50 [3]: 27.5 µM
- IC50 (Mu-type opioid receptor): 9100 nM
- IC50 (Rattus norvegicus): 18.5 µM

Structure (SMILES): C[C@@H](O)[C@H](NC(=O)[C@@H]1CSSC(C)(C)[C@H](NC(=O)[C@H](N)c2ccccc2)C(=O)N[C@@H](Cc2ccccc2)C(=O)N[C@H](Cc2c[nH]c3ccccc23)C(=O)N[C@@H](CCCCN)C(=O)N[C@@H]([C@@H](C)O)C(=O)N1)C(=O)O
- IC50 [3]: 32 µM
- IC50 (Mu-type opioid receptor): 2100 nM
- IC50 (Rattus norvegicus): 0.947 µM

Structure (SMILES): C[C@@H](O)[C@H](NC(=O)[C@H]1NC(=O)[C@H]([C@@H](C)O)NC(=O)[C@H](CCCCN)NC(=O)[C@H](Cc2c[nH]c3ccccc23)NC(=O)[C@H](Cc2ccc(O)cc2)NC(=O)[C@@H](NC(=O)[C@H](N)Cc2ccccc2)CSSC1(C)C)C(N)=O
- IC50 [3]: > 70 µM
- IC50 (Mu-type opioid receptor): 1350 nM
- IC50 (Rattus norvegicus): 0.74 µM

Structure (SMILES): C[C@H](N)C(=O)NCC(=O)N[C@H]1CSSC[C@@H](C(=O)O)NC(=O)[C@H](CO)NC(=O)[C@H]([C@@H](C)O)NC(=O)[C@H](Cc2ccccc2)NC(=O)[C@H]([C@@H](C)O)NC(=O)[C@H](CCCCN)NC(=O)[C@H](Cc2c[nH]c3ccccc23)NC(=O)[C@H](Cc2ccccc2)NC(=O)[C@H](Cc2ccccc2)NC(=O)[C@H](CC(N)=O)NC(=O)[C@H](CCCCN)NC1=O
- Ratio [2]: 0.0003

Structure (SMILES): C[C@@H](O)[C@H](NC(=O)[C@@H]1NC(=O)[C@@H]([C@@H](C)O)NC(=O)[C@H](CCCCN)NC(=O)[C@@H](Cc2c[nH]c3ccccc23)NC(=O)[C@H](Cc2ccc(O)cc2)NC(=O)[C@@H](NC(=O)[C@H](N)Cc2ccccc2)CSSC1(C)C)C(N)=O
- Ratio [2]: 187
- Ratio [1]: 2250

Structure (SMILES): C[C@@H](O)[C@H](NC(=O)[C@@H]1NC(=O)[C@@H]([C@@H](C)O)NC(=O)[C@H](CCCCN)NC(=O)[C@@H](Cc2c[nH]c3ccccc23)NC(=O)[C@H](Cc2ccc(O)cc2)NC(=O)[C@@H](NC(=O)[C@H](N)c2ccccc2)CSSC1(C)C)C(N)=O
- Ratio [2]: 6.6
- Ratio [1]: 8

Structure (SMILES): C[C@@H](O)[C@H](NC(=O)[C@@H]1NC(=O)[C@@H]([C@@H](C)O)NC(=O)[C@H](CCCCN)NC(=O)[C@H](Cc2c[nH]c3ccccc23)NC(=O)[C@H](Cc2ccc(O)cc2)NC(=O)[C@@H](NC(=O)[C@H](N)Cc2ccccc2)CSSC1(C)C)C(N)=O
- Ratio [2]: 0.55
- Ratio [1]: > 52

Structure (SMILES): C[C@@H](O)[C@H](NC(=O)[C@H]1NC(=O)[C@H]([C@@H](C)O)NC(=O)[C@H](CCCN=C(N)N)NC(=O)[C@@H](Cc2c[nH]c3ccccc23)NC(=O)[C@H](Cc2ccc(O)cc2)NC(=O)[C@@H](NC(=O)[C@H](N)Cc2ccccc2)CSSC1(C)C)C(N)=O
- IC50 [3]: 4.5 µM
- IC50 (Mu-type opioid receptor): 3.5 nM
- IC50 (Rattus norvegicus): 14.3 µM

Structure (SMILES): C[C@@H](O)[C@H](NC(=O)[C@H]1NC(=O)[C@H]([C@@H](C)O)NC(=O)[C@H](CCCCN)NC(=O)[C@@H](Cc2c[nH]c3ccccc23)NC(=O)[C@H](Cc2ccc(O)cc2)NC(=O)[C@@H](NC(=O)[C@H](N)c2ccccc2)CSSC1(C)C)C(N)=O
- IC50 [3]: 2.8 µM
- IC50 (Mu-type opioid receptor): 350 nM
- IC50 (Rattus norvegicus): 2.3 µM

Structure (SMILES): C[C@@H](O)[C@H](NC(=O)[C@H]1NC(=O)CNC(=O)[C@H](CCCCN)NC(=O)[C@@H](Cc2c[nH]c3ccccc23)NC(=O)[C@H](Cc2ccc(O)cc2)NC(=O)[C@@H](NC(=O)[C@H](N)Cc2ccccc2)CSSC1(C)C)C(N)=O
- IC50 [3]: 58 µM
- IC50 (Mu-type opioid receptor): 539 nM
- IC50 (Rattus norvegicus): 13.3 µM

Structure (SMILES): C[C@@H](O)[C@H](NC(=O)[C@@H]1NC(=O)CNC(=O)[C@H](CCCCN)NC(=O)[C@@H](Cc2c[nH]c3ccccc23)NC(=O)[C@H](Cc2ccc(O)cc2)NC(=O)[C@@H](NC(=O)[C@H](N)Cc2ccccc2)CSSC1(C)C)C(N)=O
- Ratio [2]: 25
- Ratio [1]: 110

Structure (SMILES): CCCC[C@@H]1NC(=O)[C@@H](Cc2c[nH]c3ccccc23)NC(=O)[C@H](Cc2ccc(O)cc2)NC(=O)[C@@H](NC(=O)[C@H](N)Cc2ccccc2)CSSC(C)(C)[C@@H](C(=O)N[C@H](C(N)=O)[C@@H](C)O)NC(=O)[C@H]([C@@H](C)O)NC1=O
- IC50 [3]: 5.6 µM
- IC50 (Mu-type opioid receptor): 9.6 nM

Structure (SMILES): C[C@@H](O)[C@H](NC(=O)[C@H]1NC(=O)[C@H]([C@@H](C)O)NC(=O)[C@H](CCCCN)NC(=O)[C@@H](Cc2c[nH]c3ccccc23)NC(=O)[C@H](Cc2ccc(O)cc2)NC(=O)[C@@H](NC(=O)[C@H](N)Cc2ccccc2)CSSC1(C)C)C(N)=O
- IC50 [3]: 8.4 µM
- IC50 (Mu-type opioid receptor): 3.7 nM
- IC50 (Rattus norvegicus): 0.69 µM

Structure (SMILES): CC(C)[C@@H]1NC(=O)[C@H](CCCCN)NC(=O)[C@@H](Cc2c[nH]c3ccccc23)NC(=O)[C@H](Cc2ccc(O)cc2)NC(=O)[C@@H](NC(=O)[C@H](N)Cc2ccccc2)CSSC(C)(C)[C@@H](C(=O)NC(C(N)=O)[C@@H](C)O)NC1=O (stereo in doubt)
- IC50 [3]: 2 µM
- IC50 (Mu-type opioid receptor): 5.5 nM

Structure (SMILES): CC(C)[C@H]1NC(=O)[C@H](CCCCN)NC(=O)[C@@H]([C@@H](C)O)NC(=O)[C@H](Cc2ccc(O)cc2)NC(=O)[C@@H](NC(=O)[C@H](N)Cc2ccccc2)CSSC(C)(C)[C@H](C(=O)N[C@H](C(N)=O)[C@@H](C)O)NC1=O
- Ratio [1]: 360

Structure (SMILES): C[C@@H](O)[C@H](NC(=O)[C@H]1CSSC[C@H](NC(=O)[C@H](N)Cc2ccc(O)cc2)C(=O)N[C@@H](Cc2ccc(O)cc2)C(=O)N[C@H](Cc2c[nH]c3ccccc23)C(=O)N[C@@H](CCCCN)C(=O)N[C@H]([C@@H](C)O)C(=O)N1)C(=O)O
- Ratio [2]: 2
- Ratio [1]: 3

Structure (SMILES): C[C@@H](O)[C@H](NC(=O)[C@H]1NC(=O)[C@H]([C@@H](C)O)NC(=O)[C@H](CCCN)NC(=O)[C@@H](Cc2c[nH]c3ccccc23)NC(=O)[C@H](Cc2ccc(O)cc2)NC(=O)[C@@H](NC(=O)[C@H](N)Cc2ccccc2)CSSC1(C)C)C(N)=O
- IC50 [3]: 13.5 µM
- IC50 (Rattus norvegicus): 24.3 µM
